Consider three compounds from ChEMBL document CHEMBL1142138, “Development of a novel dicistronic reporter-selectable hepatitis C virus replicon suitable for high-throughput inhibitor screening” (Antimicrob Agents Chemother, 2007).

Each structure is given as a SMILES string. pEC50, pIC50: −log10 of the molar value.

Series [1] is described as follows: Cytotoxicity against dual-reporter HCV replicon Huh7 cells by measuring FLuc reporter activity after 72 hrs. The conditions noted are these: human. The format is cell-based, Huh-7. Summed up:
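DDR cells carry a nuclear FLuc reporter. They were seeded at 2 x 10^4/well without selection antibiotics and given eight threefold compound dilutions, final 320 to 0.1 µM. After 3 days, medium was removed and FLuc read with a dual-luciferase kit. Percent inhibition was calculated versus compound-free control.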

The nature of series [2]: Cytotoxicity against dual-reporter HCV replicon Huh7 cells by measuring XTT end points after 72 hrs. The following applies: human. It is filed as cell-based, Huh-7. Summed up:
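Cells were seeded at 2 x 10^4/well without selection antibiotics and exposed to eight threefold dilutions, final 320 to 0.1 µM, for 3 days. XTT (final 200 µg/ml) and phenazine methosulfate (final 1 mM) were then added. After 4 h, formazan was read at 450 nm against a 650 nm reference, and percent inhibition calculated versus control.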
(In general: Replicon systems follow genome replication, usually without infectious particles.)

Series [3] in a line: Selectivity index, CC50 for dual-reporter HCV replicon Huh7 cells to EC50 against HCV 1 in dual-reporter HCV replicon Huh7 cells. It is filed as functional, Huh-7. Summed up: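 Dual-reporter replicon cells: hRLuc from the replicon, FLuc in the nucleus. Seeded at 2 x 10^4/well without selection antibiotics, then eight threefold compound dilutions (final 320 to 0.1 µM). After 3 days, XTT/PMS for 4 h read at 450/650 nm, then FLuc and hRLuc luminescence. Percent inhibition calculated from the luciferase and XTT signals. Index = CC50/EC50.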

In series [4] the test system is Hepatitis C virus. As to the kind of experiment: Antiviral activity against HCV 1b con1 in dual-reporter HCV replicon Huh7 cells by measuring hRLuc reporter activity after 72 hrs. The following applies: genotype 1b con1, Huh-7, 72 h. It is filed as functional, organism-based, Hepacivirus hominis. Summed up: (§1)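 Replicon cells seeded at 2 x 10^4/well in DMEM without selection antibiotics. Eight threefold serial compound dilutions added, final 320 to 0.1 µM (IFN 10 to 0.003 IU/ml). After 3 days at 37°C, medium removed and hRLuc activity read with a dual-luciferase reporter kit. Percent inhibition was taken relative to compound-free control and EC50 derived.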

Series [5] deals with Hepatitis C virus. Nature of the series: Antiviral activity against HCV 1b con1 in dual-reporter HCV replicon Huh7 cells assessed as inhibition of HCV RNA after 72 hrs by RT-PCR. The format is functional, organism-based, Hepacivirus hominis. The following applies: genotype 1b con1, Huh-7, 72 h. Summed up: (§2)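 Cells were then PBS-washed and total RNA extracted. HCV RNA and GAPDH mRNA were quantified by TaqMan RT-PCR against standard curves, and HCV was normalized to GAPDH at each concentration. Percent inhibition was computed versus DMSO-treated wells, giving EC50. Reactions were also run without reverse transcriptase.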

Series [6] deals with Hepatitis C virus. As to the kind of experiment: Antiviral activity against HCV 1b con1 in HCV 1b in dicistronic reporter selectable HCV replicon Huh7 cells by measuring hRLuc reporter activity after 72 hrs. The format is functional, organism-based, Hepacivirus hominis. The following applies: genotype 1b con1, Huh-7, 72 h. Summed up: as §1
Series [7] addresses RNA-directed RNA polymerase (Hepacivirus hominis, UniProt O39930). Nature of the series: Inhibition of recombinant HCV 1b BK NS5B polymerase by primer/template-directed transcription assay. Also noted: species or system Hepatitis C virus subtype 1b. Summed up: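 Recombinant genotype 1b (strain BK) NS5B with biotin-dG12 primer (5 pmol) and poly(rC)300 template (0.5 pmol). Enzyme-started, 30 min at 30°C, EDTA stop, DEAE filter capture, scintillation counting. Final DMSO 1%. IC50 fitted from triplicate cpm.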

The subject of series [8] is Hepatitis C virus. Nature of the series: Antiviral activity against HCV 1b con1 in dicistronic reporter selectable HCV replicon Huh7 cells assessed as inhibition of HCV RNA after 72 hrs by RT-PCR. The format is functional, organism-based, Hepacivirus hominis. The conditions noted are these: genotype 1b con1, Huh-7, 72 h. Summed up:
as §2

Chain of RNA-directed RNA polymerase (O39930 whole entry): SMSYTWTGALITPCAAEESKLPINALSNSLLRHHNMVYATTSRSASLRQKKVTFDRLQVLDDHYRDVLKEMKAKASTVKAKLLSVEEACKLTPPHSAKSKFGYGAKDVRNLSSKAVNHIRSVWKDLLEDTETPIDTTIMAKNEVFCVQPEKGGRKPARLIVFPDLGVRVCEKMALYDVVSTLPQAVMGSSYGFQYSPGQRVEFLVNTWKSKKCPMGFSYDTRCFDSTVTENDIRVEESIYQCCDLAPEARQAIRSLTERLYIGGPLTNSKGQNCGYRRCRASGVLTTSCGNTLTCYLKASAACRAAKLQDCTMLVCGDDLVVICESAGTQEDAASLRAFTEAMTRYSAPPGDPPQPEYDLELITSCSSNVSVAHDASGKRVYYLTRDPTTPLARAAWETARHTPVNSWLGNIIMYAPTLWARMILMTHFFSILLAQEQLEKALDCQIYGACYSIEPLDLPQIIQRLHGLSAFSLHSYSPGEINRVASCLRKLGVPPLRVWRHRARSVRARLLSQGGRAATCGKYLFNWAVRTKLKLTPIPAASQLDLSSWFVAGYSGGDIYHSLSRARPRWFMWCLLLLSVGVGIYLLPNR

Take `Cc1cc(SC2=C(O)OC(CCc3ccc(O)cc3)(C3CCCC3)CC2=O)c(C(C)(C)C)cc1N` (stereo unspecified): the CC50 (commonly the concentration giving 50% cytotoxicity) at 72 h in series [1] came out at 116 µM; in series [2] it was 242 µM. The same compound displayed a Selectivity index in series [3] of 0.9. Further, the pEC50 (as a rule, the negative decadic logarithm of the EC50, by convention in mol/L) with Hepatitis C virus [4] is 3.94.

On to `COc1cc(OC)c(CCC2(C3CCCC3)CC(O)=C(Sc3nc4nc(C)cc(C)n4n3)C(=O)O2)cc1Cl` (stereo unspecified), for which the pEC50 was 5.49 in the series on Hepatitis C virus [5], 5.48 in the series with Hepatitis C virus [6], 5.62 with Hepatitis C virus [8] and 5.77 in the series with Hepatitis C virus [4]. Moreover, the CC50 at 72 h in series [1] and in series [2] was above 320 µM throughout. In series [3], this compound registered a Selectivity index above 188.2. For the same compound, in series [7], the negative logarithm of the IC50 (pIC50) (usually the IC50 on a negative log10 scale, so that one unit is a factor of ten) was 7.85.

As to `OC[C@H]1O[C@@H](n2cnc3cc(Cl)c(Cl)cc32)[C@H](O)[C@@H]1O` [DICHLORORIBOBENZIMIDAZOLE], the CC50 at 72 h in series [1] stood at 60.7 µM; in series [2], 40.4 µM. In series [3], this compound registered a Selectivity index of 0.7. In the series on Hepatitis C virus [4], this compound gave a pEC50 of 4.47.
